Experiment [1] addresses T1, Gastrin/cholecystokinin type B receptor (Homo sapiens, UniProt P32239).
T1 sequence (P32239 whole entry): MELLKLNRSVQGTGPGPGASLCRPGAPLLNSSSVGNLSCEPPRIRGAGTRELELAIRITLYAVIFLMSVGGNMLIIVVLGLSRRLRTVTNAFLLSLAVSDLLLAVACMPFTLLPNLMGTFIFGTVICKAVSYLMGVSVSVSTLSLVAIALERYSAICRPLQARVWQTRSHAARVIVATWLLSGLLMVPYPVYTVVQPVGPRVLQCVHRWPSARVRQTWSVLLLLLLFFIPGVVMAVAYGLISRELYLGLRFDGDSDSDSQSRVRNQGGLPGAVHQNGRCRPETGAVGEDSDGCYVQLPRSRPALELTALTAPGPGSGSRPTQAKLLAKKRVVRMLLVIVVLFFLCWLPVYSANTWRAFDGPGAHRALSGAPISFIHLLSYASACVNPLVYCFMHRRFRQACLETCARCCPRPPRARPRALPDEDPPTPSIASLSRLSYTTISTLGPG
Description: Displacement of [125I]CCK from gastrin receptor isolated from human tumor tissues. The gist of the method:
(§1)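 Surgically resected human tumor tissues expressing CCK-1 or gastrin receptors; 125I-CCK incubation medium with increasing amounts of competitor added to generate competitive inhibition curves.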
In general terms: Loss of bound radioactivity is the signal in a displacement assay; it reports binding, not function.

Experiment [2] addresses T2, Cholecystokinin receptor type A (Homo sapiens, UniProt P32238).
T2 sequence (P32238 whole entry): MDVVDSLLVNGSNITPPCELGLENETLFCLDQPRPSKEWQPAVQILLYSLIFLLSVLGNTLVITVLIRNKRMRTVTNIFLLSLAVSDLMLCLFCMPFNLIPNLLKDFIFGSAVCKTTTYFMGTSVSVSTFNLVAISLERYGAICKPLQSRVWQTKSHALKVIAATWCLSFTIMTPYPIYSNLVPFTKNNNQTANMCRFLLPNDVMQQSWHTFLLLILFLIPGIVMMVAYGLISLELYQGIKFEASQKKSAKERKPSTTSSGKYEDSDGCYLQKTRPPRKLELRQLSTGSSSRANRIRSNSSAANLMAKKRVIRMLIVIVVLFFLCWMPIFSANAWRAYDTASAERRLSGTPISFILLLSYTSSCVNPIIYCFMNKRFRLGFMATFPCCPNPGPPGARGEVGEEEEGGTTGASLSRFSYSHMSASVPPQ
Description: Displacement of [125I]CCK from CCK1 receptor isolated from human tumor tissues. A digest of the protocol:
as §1

Experiment [3] addresses T3, Gastrin/cholecystokinin type B receptor (Rattus norvegicus, UniProt P30553).
T3 sequence (P30553 whole entry): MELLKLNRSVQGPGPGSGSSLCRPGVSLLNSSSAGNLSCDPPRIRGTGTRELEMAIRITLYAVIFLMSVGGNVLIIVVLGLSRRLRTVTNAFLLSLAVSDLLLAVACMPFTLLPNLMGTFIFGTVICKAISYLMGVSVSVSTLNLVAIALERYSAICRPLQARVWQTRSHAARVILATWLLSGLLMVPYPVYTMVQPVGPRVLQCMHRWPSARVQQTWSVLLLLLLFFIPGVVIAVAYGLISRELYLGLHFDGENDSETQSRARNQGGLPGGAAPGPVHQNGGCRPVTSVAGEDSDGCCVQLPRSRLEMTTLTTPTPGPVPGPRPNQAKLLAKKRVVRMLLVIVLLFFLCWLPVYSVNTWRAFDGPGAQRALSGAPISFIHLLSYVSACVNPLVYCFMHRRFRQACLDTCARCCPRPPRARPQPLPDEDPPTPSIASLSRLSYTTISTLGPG
Description: Agonist activity at gastrin receptor in rat AR4-2J cells assessed as intracellular calcium mobilization by fluorescence assay. The experiment is classed as functional, cell-based. A digest of the protocol: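 AR4-2J cells seeded 50 000/well, cultured 1 day at 37 C, 5% CO2, then loaded with Ca dye in HBSS/20 mM HEPES with 2.5 mM probenecid for 1 h at 37 C. Peptides added as 1:3 serial dilutions in HBSS/HEPES/0.1% BSA/0.05% pluronic acid, diluted 1:6 on addition. Fluorescence (ex 485/em 525 nm) read 4 min at room temperature; Fmax with ionomycin; EC50 from four-parameter fit.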
On the technique in general: Calcium flux is commonly read through the fluorescence of an indicator in the cells.

The structures appear in SMILES notation. pEC50, pIC50: −log10 of the molar value. Peptide text beside a SMILES is read from it.

For the molecule `CSCC[C@H](NC(=O)[C@H](Cc1c[nH]c2ccccc12)NC(=O)CNC(=O)[C@H](Cc1ccc(O)cc1)NC(=O)[C@H](C)NC(=O)[C@@H](CO)NC(=O)[C@@H](CO)NC(=O)CN1CCN(CC(=O)O)CCN(CC(=O)O)CCN(CC(=O)O)CC1)C(=O)N[C@@H](CC(=O)O)C(=O)N[C@@H](Cc1ccccc1)C(N)=O`, the pIC50 (usually the negative decadic logarithm of the IC50, by convention in mol/L) in experiment [1] was 9.05; in experiment [2] it was under 6.15.

With `CSCC[C@H](NC(=O)[C@H](Cc1c[nH]c2ccccc12)NC(=O)CNC(=O)[C@H](Cc1ccc(O)cc1)NC(=O)[C@H](C)NC(=O)[C@@H](CCC(N)=O)NC(=O)[C@@H](CCC(N)=O)NC(=O)[C@@H](CCC(N)=O)NC(=O)[C@@H](CCC(N)=O)NC(=O)CN1CCN(CC(=O)O)CCN(CC(=O)O)CCN(CC(=O)O)CC1)C(=O)N[C@@H](CC(=O)O)C(=O)N[C@@H](Cc1ccccc1)C(N)=O`, the results for the pIC50 in experiment [1] and in experiment [2] were 8.62 and under 6.15, respectively.

For the molecule `CSCC[C@H](NC(=O)[C@H](Cc1c[nH]c2ccccc12)NC(=O)CNC(=O)[C@H](Cc1ccc(O)cc1)NC(=O)[C@H](C)NC(=O)[C@@H](CO)NC(=O)[C@@H](CO)NC(=O)[C@@H](CO)NC(=O)CN1CCN(CC(=O)O)CCN(CC(=O)O)CCN(CC(=O)O)CC1)C(=O)N[C@@H](CC(=O)O)C(=O)N[C@@H](Cc1ccccc1)C(N)=O`, the pIC50 in experiment [1] was 9.22; in experiment [2], under 6.15.

As for `CSCC[C@H](NC(=O)[C@H](Cc1c[nH]c2ccccc12)NC(=O)CNC(=O)[C@H](Cc1ccc(O)cc1)NC(=O)[C@H](C)NC(=O)[C@@H](CCC(N)=O)NC(=O)[C@@H](CCC(N)=O)NC(=O)[C@@H](CCC(N)=O)NC(=O)[C@@H](CCC(N)=O)NC(=O)[C@@H](CCC(N)=O)NC(=O)[C@@H](CCC(N)=O)NC(=O)CN1CCN(CC(=O)O)CCN(CC(=O)O)CCN(CC(=O)O)CC1)C(=O)N[C@@H](CC(=O)O)C(=O)N[C@@H](Cc1ccccc1)C(N)=O` (HELM PEPTIDE1{[O=C(O)CN1CCN(CC(=O)O)CCN(CC(=O)[*:2])CCN(CC(=O)O)CC1].[dQ].[dQ].[dQ].[dQ].[dQ].[dQ].A.Y.G.W.M.D.F.[am]}$$$$V2.0), in experiment [3], the pEC50 (in general, the EC50 on a negative log10 scale, so that one unit is a factor of ten) was 9.39. In addition, the values for the pIC50 in experiment [1] and in experiment [2] were 8.62 and under 6.15, respectively.

For the molecule `CSCC[C@H](NC(=O)[C@H](Cc1c[nH]c2ccccc12)NC(=O)CNC(=O)[C@H](Cc1ccc(O)cc1)NC(=O)[C@H](C)NC(=O)[C@@H](CCC(N)=O)NC(=O)[C@@H](CCC(N)=O)NC(=O)CN1CCN(CC(=O)O)CCN(CC(=O)O)CCN(CC(=O)O)CC1)C(=O)N[C@@H](CC(=O)O)C(=O)N[C@@H](Cc1ccccc1)C(N)=O`, the pIC50 is 9.10 in experiment [1] and under 6.15 in experiment [2].

As to `CSCC[C@H](NC(=O)[C@H](Cc1c[nH]c2ccccc12)NC(=O)CNC(=O)[C@H](Cc1ccc(O)cc1)NC(=O)[C@H](C)NC(=O)[C@H](CCC(=O)O)NC(=O)[C@H](CCC(=O)O)NC(=O)[C@H](CCC(=O)O)NC(=O)[C@H](CCC(=O)O)NC(=O)[C@H](CCC(=O)O)NC(=O)[C@H](CCC(=O)O)NC(=O)CN1CCN(CC(=O)O)CCN(CC(=O)O)CCN(CC(=O)O)CC1)C(=O)N[C@@H](CC(=O)O)C(=O)N[C@@H](Cc1ccccc1)C(N)=O`, the pIC50 in experiment [1] is 9.15; in experiment [2], under 6.15.

For the molecule `CCCC[C@H](NC(=O)[C@H](Cc1c[nH]c2ccccc12)NC(=O)CNC(=O)[C@H](Cc1ccc(O)cc1)NC(=O)[C@H](C)NC(=O)[C@@H](CCC(N)=O)NC(=O)[C@@H](CCC(N)=O)NC(=O)[C@@H](CCC(N)=O)NC(=O)CN1CCN(CC(=O)O)CCN(CC(=O)O)CCN(CC(=O)O)CC1)C(=O)N[C@@H](CC(=O)O)C(=O)N[C@@H](Cc1ccccc1)C(N)=O`, the pIC50 is 8.80 in experiment [1] and under 6.15 in experiment [2].

For the molecule `CSCC[C@H](NC(=O)[C@H](Cc1c[nH]c2ccccc12)NC(=O)CNC(=O)[C@H](Cc1ccc(O)cc1)NC(=O)[C@H](C)NC(=O)[C@@H](CCC(N)=O)NC(=O)[C@@H](CCC(N)=O)NC(=O)[C@@H](CCC(N)=O)NC(=O)CN1CCN(CC(=O)O)CCN(CC(=O)O)CCN(CC(=O)O)CC1)C(=O)N[C@@H](CC(=O)O)C(=O)N[C@@H](Cc1ccccc1)C(N)=O` (HELM PEPTIDE1{[O=C(O)CN1CCN(CC(=O)O)CCN(CC(=O)[*:2])CCN(CC(=O)O)CC1].[dQ].[dQ].[dQ].A.Y.G.W.M.D.F.[am]}$$$$V2.0), the pEC50 in experiment [3] is 9.57. Besides, the pIC50 in experiment [1] is 8.44; in experiment [2], under 6.15.

For the origin of these results see ChEMBL document CHEMBL1806401, “Highly improved metabolic stability and pharmacokinetics of indium-111-DOTA-gastrin conjugates for targeting of the gastrin receptor” (J Med Chem, 2011).
